This is an account of results in ChEMBL document CHEMBL3243962, “Antileukemic activity of derivatives of 1,2-dimethyl-3,4-bis(hydroxymethyl)-5-phenylpyrrole bis(N-methylcarbamate)” (J Med Chem, 1979).

For series [1], the system named is Mus musculus. Description: Toxicity in mouse P388 cells allografted CD2F1 mouse assessed as mouse survival at 10 mg/kg, ip of total 9 doses starting 24 hrs post tumor inoculation measured on day 5 of inoculation relative to control. It counts as organism-based. As to conditions: in vivo. Details: dose 10 mg/kg, route intraperitoneal. In a few lines:
(§1)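 Male CD2F1 mice bearing ip P388 leukemia (6×10^6 cells) were dosed ip with nine daily doses in distilled water–Tween 80 suspension, starting 24 h after inoculation. Survivors per group of 6 were counted on day 5, i.e. 4 days after the first dose. Body-weight change of treated minus control mice was also recorded.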

Series [2] has as its system Mus musculus. Put plainly: Toxicity in mouse P388 cells allografted CD2F1 mouse assessed as mouse survival at 20 mg/kg, ip of total 9 doses starting 24 hrs post tumor inoculation measured on day 5 of inoculation relative to control. The arrangement: dose 20 mg/kg, route intraperitoneal. The conditions noted are these: in vivo. It counts as organism-based. In outline:
as §1

In series [3] the test system is P388. Put plainly: Antitumor activity against mouse P388 cells allografted in CD2F1 mouse assessed as increase in mouse survival at 20 mg/kg, ip of total 9 doses starting 24 hrs post tumor inoculation measured on day 5 of inoculation relative to control. The conditions noted are these: route intraperitoneal. It counts as functional. In outline:
(§2)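 Male CD2F1 mice inoculated ip with 6×10^6 P388 leukemia cells. Dosing was ip as a suspension in distilled water–Tween 80, nine daily doses starting 24 h after inoculation. Activity was read as median survival time of treated vs control mice (% T/C); % T/C ≥ 120 was considered significant. Groups were 6 mice.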

The test system of series [4] is P388. Description: Antitumor activity against mouse P388 cells allografted in CD2F1 mouse assessed as increase in mouse survival at 5 mg/kg, ip of total 9 doses starting 24 hrs post tumor inoculation measured on day 5 of inoculation relative to control. As to conditions: route intraperitoneal. It counts as functional. In a few lines:
as §2

The subject of series [5] is Mus musculus. Description: Toxicity in mouse P388 cells allografted CD2F1 mouse assessed as mouse survival at 5 mg/kg, ip of total 9 doses starting 24 hrs post tumor inoculation measured on day 5 of inoculation relative to control. It counts as organism-based. The arrangement: dose 5 mg/kg, route intraperitoneal. As to conditions: in vivo. In outline:
as §1

For series [6], the system named is P388. Put plainly: Antitumor activity against mouse P388 cells allografted in CD2F1 mouse assessed as increase in mouse survival at 40 mg/kg, ip of total 9 doses starting 24 hrs post tumor inoculation measured on day 5 of inoculation relative to control. It counts as functional. The conditions noted are these: route intraperitoneal. In outline:
as §2

The test system of series [7] is Mus musculus. Put plainly: Toxicity in mouse P388 cells allografted CD2F1 mouse assessed as body weight loss at 20 mg/kg, ip of total 9 doses starting 24 hrs post tumor inoculation measured on day 5 of inoculation relative to control. It counts as organism-based. Details: dose 20 mg/kg, route intraperitoneal. As to conditions: in vivo. In outline: (§3)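 Male CD2F1 mice inoculated ip with 6×10^6 P388 leukemia cells. Compounds given ip as distilled water–Tween 80 suspension, nine daily doses starting 24 h after inoculation; six mice per dose group. Treated-minus-control body-weight change (T − C) and toxicity-day survivors recorded on day 5 (4 days after first dose).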

The test system of series [8] is Mus musculus. Description: Toxicity in mouse P388 cells allografted CD2F1 mouse assessed as body weight loss at 40 mg/kg, ip of total 9 doses starting 24 hrs post tumor inoculation measured on day 5 of inoculation relative to control. As to conditions: in vivo. It counts as organism-based. Details: dose 40 mg/kg, route intraperitoneal. In outline:
as §3

Series [9] concerns Mus musculus. Put plainly: Toxicity in mouse P388 cells allografted CD2F1 mouse assessed as body weight loss at 5 mg/kg, ip of total 9 doses starting 24 hrs post tumor inoculation measured on day 5 of inoculation relative to control. Type of series: organism-based. Details: dose 5 mg/kg, route intraperitoneal. As to conditions: in vivo. In a few lines: as §3
Series [10] concerns Mus musculus. Description: Toxicity in mouse P388 cells allografted CD2F1 mouse assessed as body weight loss at 10 mg/kg, ip of total 9 doses starting 24 hrs post tumor inoculation measured on day 5 of inoculation relative to control. It counts as organism-based. The arrangement: dose 10 mg/kg, route intraperitoneal. The conditions noted are these: in vivo. In a few lines:
as §3

The subject of series [11] is P388. Put plainly: Antitumor activity against mouse P388 cells allografted in CD2F1 mouse assessed as increase in mouse survival at 10 mg/kg, ip of total 9 doses starting 24 hrs post tumor inoculation measured on day 5 of inoculation relative to control. Type of series: functional. The conditions noted are these: route intraperitoneal. In a few lines: as §2

On to `CNC(=O)OCc1c(COC(=O)NC)c(-c2ccc(Br)cc2)n(C)c1C`, for which the Activity result was “Non-toxic” in the series on Mus musculus [1]; “Non-toxic” in the series on Mus musculus [2]; “Non-toxic” in the series on Mus musculus [5]; 2.8 g with Mus musculus [7]; 5 g with Mus musculus [8]; 1.8 g with Mus musculus [9]. Besides, the Activity in the series on Mus musculus [10] turned out to be 2.8 g. Also, the T/C (as a rule, the result in the treated group divided by that in the control group, in per cent) in the series on P388 [3] is recorded as 155%; in the series with P388 [4], 144%; with P388 [6], less than 75%; in the series with P388 [11] it was 146%.
